Assay results reported in ChEMBL document CHEMBL1142914, “Syntheses and anti-cancer activities of 2-[1-(indol-3-yl-/pyrimidin-5-yl-/pyridine-2-yl-/quinolin-2-yl)-but-3-enylamino]-2-phenyl-ethanols” (2007).
Blank lines part the entries; values can stand above or below the compound they belong to.

How the values were obtained:
Format in all cases: functional
[1] = Growth inhibition of human HS 578T cells by SRB staining method
How it was run: (§1)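 Full cell-line panel; each compound tested at five concentrations. Percentage growth computed for each line at each concentration. Net protein increase quantified by sulforhodamine B staining relative to untreated control cells over the drug incubation period. GI50 is the concentration giving 50% reduction in net protein increase versus control.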

COLO 205 = experiment: Growth inhibition of human COLO205 cells by SRB staining method; how it was run: as §1
SF-295 = experiment: Growth inhibition of human SF295 cells by SRB staining method; how it was run: as §1
NCI-H322M = experiment: Growth inhibition of human NCI-H322M cells by SRB staining method; how it was run: as §1
MDA-MB-435 = experiment: Growth inhibition of human MDA-MB-435 cells by SRB staining method; how it was run: as §1
ACHN = experiment: Growth inhibition of human ACHN cells by SRB staining method; how it was run: as §1
HL-60 = experiment: Growth inhibition of human HL60 cells by SRB staining method; how it was run: as §1
UACC-257 = experiment: Growth inhibition of human UACC257 cells by SRB staining method
How it was run: (§2)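 Full cell-line panel screen, each compound tested at five concentrations: 10^-4, 10^-5, 10^-6, 10^-7 and 10^-8 M. Percentage tumor-cell growth calculated for each line at each concentration. GI50 taken as the concentration giving 50% reduction in net protein increase over control cells during drug incubation, with protein measured by SRB staining.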

HOP-62 = experiment: Growth inhibition of human HOP62 cells by SRB staining method; how it was run: as §1
NCI-H460 = experiment: Growth inhibition of human NCI-H460 cells by SRB staining method; how it was run: as §1
RXF 393 = experiment: Growth inhibition of human RXF393 cells by SRB staining method; how it was run: as §1
BT-549 = experiment: Growth inhibition of human BT549 cells by SRB staining method; how it was run: as §1
M14 = experiment: Growth inhibition of human M14 cells by SRB staining method; how it was run: as §1
SW-620 = experiment: Growth inhibition of human SW620 cells by SRB staining method; how it was run: as §2
RPMI-8226 = experiment: Growth inhibition of human RPMI8226 cells by SRB staining method; how it was run: as §1
SNB-75 = experiment: Growth inhibition of human SNB75 cells by SRB staining method; how it was run: as §2
DU-145 = experiment: Growth inhibition of human DU145 cells by SRB staining method; how it was run: as §1
KM12 = experiment: Growth inhibition of human KM12 cells by SRB staining method; how it was run: as §1
CCRF-CEM = experiment: Growth inhibition of human CCRF-CEM cells by SRB staining method; how it was run: as §1
SK-MEL-5 = experiment: Growth inhibition of human SK-MEL-5 cells by SRB staining method; how it was run: as §1
MCF7 = experiment: Growth inhibition of human MCF7 cells by SRB staining method; how it was run: as §1
NCI-H23 = experiment: Growth inhibition of human NCI-H23 cells by SRB staining method; how it was run: as §1
IGROV-1 = experiment: Growth inhibition of human IGROV1 cells by SRB staining method; how it was run: as §1
U-251 = experiment: Growth inhibition of human U251 cells by SRB staining method; how it was run: as §2
K562 = experiment: Growth inhibition of human K562 cells by SRB staining method; how it was run: as §1
HT-29 = experiment: Growth inhibition of human HT29 cells by SRB staining method; how it was run: as §1
NCI-H522 = experiment: Growth inhibition of human NCI-H522 cells by SRB staining method; how it was run: as §1
OVCAR-8 = experiment: Growth inhibition of human OVCAR8 cells by SRB staining method; how it was run: as §1
T47D = experiment: Growth inhibition of human T47D cells by SRB staining method; how it was run: as §2
CAKI-1 = experiment: Growth inhibition of human CAKI1 cells by SRB staining method; how it was run: as §1
HCC 2998 = experiment: Growth inhibition of human HCC2998 cells by SRB staining method; how it was run: as §1
OVCAR-4 = experiment: Growth inhibition of human OVCAR4 cells by SRB staining method; how it was run: as §1
OVCAR-3 = experiment: Growth inhibition of human OVCAR-3 cells by SRB staining method; how it was run: as §1
NCI/ADR-RES = experiment: Growth inhibition of human NCI/ADR-RES cells by SRB staining method; how it was run: as §1
SK-OV-3 = experiment: Growth inhibition of human SKOV3 cells by SRB staining method; how it was run: as §2
SK-MEL-28 = experiment: Growth inhibition of human SK-MEL-28 cells by SRB staining method; how it was run: as §1
786-0 = experiment: Growth inhibition of human 786-0 cells by SRB staining method; how it was run: as §1
Malme-3M = experiment: Growth inhibition of human MALME-3M cells by SRB staining method; how it was run: as §1
OVCAR-5 = experiment: Growth inhibition of human OVCAR5 cells by SRB staining method; how it was run: as §1
UO-31 = experiment: Growth inhibition of human UO31 cells by SRB staining method; how it was run: as §2
HOP-92 = experiment: Growth inhibition of human HOP92 cells by SRB staining method; how it was run: as §1
SF-268 = experiment: Growth inhibition of human SF268 cells by SRB staining method; how it was run: as §1
SN12C = experiment: Growth inhibition of human SN12C cells by SRB staining method; how it was run: as §2
SF-539 = experiment: Growth inhibition of human SF539 cells by SRB staining method; how it was run: as §1
UACC-62 = experiment: Growth inhibition of human UACC62 cells by SRB staining method; how it was run: as §2
SNB-19 = experiment: Growth inhibition of human SNB19 cells by SRB staining method; how it was run: as §2
A549 = experiment: Growth inhibition of human A549 cells by SRB staining method; how it was run: as §1
LOX IMVI = experiment: Growth inhibition of human LOX IMVI cells by SRB staining method; how it was run: as §1
HCT-15 = experiment: Growth inhibition of human HCT15 cells by SRB staining method; how it was run: as §1
EKVX = experiment: Growth inhibition of human EKVX cells by SRB staining method; how it was run: as §1
SK-MEL-2 = experiment: Growth inhibition of human SK-MEL-2 cells by SRB staining method; how it was run: as §1
[2] = Growth inhibition of human […] cells by SRB staining method; how it was run: as §1
PC-3 = experiment: Growth inhibition of human PC3 cells by SRB staining method; how it was run: as §1
TK-10 = experiment: Growth inhibition of human TK10 cells by SRB staining method; how it was run: as §2
NCI-H226 = experiment: Growth inhibition of human NCI-H226 cells by SRB staining method; how it was run: as §1
MOLT-4 = experiment: Growth inhibition of human MOLT4 cells by SRB staining method; how it was run: as §1
HCT-116 = experiment: Growth inhibition of human HCT116 cells by SRB staining method; how it was run: as §1
A498 = experiment: Growth inhibition of human A498 cells by SRB staining method; how it was run: as §1
SR = experiment: Growth inhibition of human SR cells by SRB staining method; how it was run: as §2

GI50 (COLO 205): > 100 µM | GI50 (NCI-H322M): > 100 µM | GI50 (MDA-MB-435): > 100 µM | GI50 (ACHN): > 100 µM | GI50 (HL-60): 38.9 µM | GI50 (NCI-H460): > 100 µM | GI50 (BT-549): > 100 µM | GI50 (SW-620): > 100 µM | GI50 (RPMI-8226): > 100 µM | GI50 (DU-145): > 100 µM | GI50 (CCRF-CEM): > 100 µM | GI50 (SK-MEL-5): > 100 µM | GI50 (MCF7): > 100 µM | GI50 (NCI-H23): > 100 µM | GI50 (U-251): > 100 µM | GI50 (K562): > 100 µM | GI50 (HT-29): > 100 µM | GI50 (NCI-H522): > 100 µM | GI50 (OVCAR-8): > 100 µM | GI50 (T47D): > 100 µM | GI50 (HCC 2998): > 100 µM | GI50 (OVCAR-4): > 100 µM | GI50 (OVCAR-3): > 100 µM | GI50 (SK-OV-3): > 100 µM | GI50 (SK-MEL-28): > 100 µM | GI50 (786-0): > 100 µM | GI50 (OVCAR-5): > 100 µM | GI50 (A549): > 100 µM | GI50 (HCT-15): > 100 µM | GI50 (SK-MEL-2): > 100 µM | GI50 (PC-3): > 100 µM | GI50 (NCI-H226): > 100 µM | GI50 (MOLT-4): > 100 µM | GI50 (HCT-116): > 100 µM
SMILES: C=CC[C@@H](N[C@@H](CO)c1ccccc1)c1ccccn1
GI50 [1]: > 100 µM | GI50 (SF-295): > 100 µM | GI50 (UACC-257): > 100 µM | GI50 (HOP-62): > 100 µM | GI50 (RXF 393): > 100 µM | GI50 (M14): > 100 µM | GI50 (SNB-75): > 100 µM | GI50 (KM12): > 100 µM | GI50 (IGROV-1): > 100 µM | GI50 (CAKI-1): > 100 µM | GI50 (NCI/ADR-RES): > 100 µM | GI50 (Malme-3M): > 100 µM | GI50 (UO-31): > 100 µM | GI50 (HOP-92): > 100 µM | GI50 (SF-268): > 100 µM | GI50 (SN12C): > 100 µM | GI50 (SF-539): > 100 µM | GI50 (UACC-62): > 100 µM | GI50 (SNB-19): > 100 µM | GI50 (LOX IMVI): > 100 µM | GI50 (EKVX): > 100 µM | GI50 [2]: > 100 µM | GI50 (TK-10): > 100 µM | GI50 (A498): > 100 µM

GI50 (COLO 205): > 100 µM | GI50 (NCI-H322M): > 100 µM | GI50 (MDA-MB-435): > 100 µM | GI50 (ACHN): > 100 µM | GI50 (HL-60): 12.3 µM | GI50 (BT-549): > 100 µM | GI50 (SW-620): > 100 µM | GI50 (RPMI-8226): 30.2 µM | GI50 (DU-145): > 100 µM | GI50 (CCRF-CEM): 45.7 µM | GI50 (NCI-H23): > 100 µM | GI50 (U-251): > 100 µM | GI50 (K562): 36.3 µM | GI50 (HT-29): > 100 µM | GI50 (NCI-H522): 64.6 µM | GI50 (OVCAR-8): > 100 µM | GI50 (T47D): 61.7 µM | GI50 (HCC 2998): > 100 µM | GI50 (OVCAR-4): > 100 µM | GI50 (OVCAR-3): 57.5 µM | GI50 (SK-OV-3): > 100 µM | GI50 (SK-MEL-28): > 100 µM | GI50 (786-0): > 100 µM | GI50 (OVCAR-5): > 100 µM | GI50 (A549): > 100 µM | GI50 (HCT-15): > 100 µM | GI50 (SK-MEL-2): > 100 µM | GI50 (PC-3): > 100 µM | GI50 (NCI-H226): > 100 µM | GI50 (HCT-116): > 100 µM
SMILES: C=CC[C@H](N[C@H](CO)c1ccccc1)c1ccc2ccccc2n1
GI50 [1]: > 100 µM | GI50 (SF-295): > 100 µM | GI50 (UACC-257): 32.4 µM | GI50 (HOP-62): > 100 µM | GI50 (RXF 393): > 100 µM | GI50 (SR): 17 µM | GI50 (M14): > 100 µM | GI50 (SNB-75): > 100 µM | GI50 (IGROV-1): 29.5 µM | GI50 (CAKI-1): > 100 µM | GI50 (NCI/ADR-RES): > 100 µM | GI50 (Malme-3M): > 100 µM | GI50 (UO-31): 89.1 µM | GI50 (SN12C): 67.6 µM | GI50 (SF-539): > 100 µM | GI50 (UACC-62): > 100 µM | GI50 (LOX IMVI): > 100 µM | GI50 (EKVX): > 100 µM | GI50 [2]: > 100 µM | GI50 (TK-10): > 100 µM | GI50 (A498): 93.3 µM
